Reference: PubChem BioAssay AID2657 (Broad Institute, 2010)

Tested on: platelets, SFLLRN actin polymerization, FITC-phalloidin flow
Test: blockers of PAR1 peptide-driven F-actin formation – cell-based, FITC-phalloidin flow cytometry, repeated runs, selectivity assay for platelet granule secretion inhibitor project, late-stage follow-up (AID 2657)
Conditions: at 10 µM; hits give high values
How it was run: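 System: Gel-filtered platelets; Reagent: 5 µM SFLLRN or unstimulated; Doses: 10 µM compound, single dose; Timing: 20 min compound, 15 min agonist, 37 °C; Measured by: FITC-phalloidin F-actin staining, flow cytometry; Control set: DMSO-only wells at 0.3% as neutral control.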

Row | Structure (SMILES) | inhibition [%]
1 | Cc1ccc(-n2c(N)c(C#N)c(-c3ccccc3)c(C#N)c2=O)cc1 | 99
2 | C/C(=N/NC(=O)C1CCCC1)c1ccc(NC(=O)C(F)(F)F)cc1 | 73.5
